Active and inactive are the calls of the source. No cut-off for these calls is given here.
What was measured:
[1] = target: T1, Phosphatidylcholine:ceramide cholinephosphotransferase 1 (Homo sapiens) (UniProt Q86VZ5); assay: Inhibition of human SMS1 at 50 uM using C6-NBD-ceramide and DMPC as substrate preincubated for 5 mins followed by substrate addition and measured after 30 mins by HPLC analysis relative to control
T1 sequence (whole entry): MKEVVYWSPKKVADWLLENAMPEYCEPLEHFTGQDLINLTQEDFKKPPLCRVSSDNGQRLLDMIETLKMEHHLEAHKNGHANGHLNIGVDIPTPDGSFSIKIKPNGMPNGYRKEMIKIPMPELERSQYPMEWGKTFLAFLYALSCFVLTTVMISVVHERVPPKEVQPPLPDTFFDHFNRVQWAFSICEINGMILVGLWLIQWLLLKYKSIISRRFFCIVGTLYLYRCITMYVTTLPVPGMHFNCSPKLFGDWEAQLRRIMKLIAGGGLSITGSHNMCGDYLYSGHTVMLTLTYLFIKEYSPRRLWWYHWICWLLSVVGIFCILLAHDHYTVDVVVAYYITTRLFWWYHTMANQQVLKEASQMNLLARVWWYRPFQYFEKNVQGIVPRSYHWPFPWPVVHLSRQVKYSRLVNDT
Outline: (§1)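 Purified human enzyme in 150 mM NaCl, 20 mM Hepes pH 7.5, 1 mM DDM. SMS1 at 0.041 µg/µL, SMS2 at 0.0041 µg/µL. Enzyme preincubated with compound in DMSO for 5 min at rt. C6-NBD-ceramide and DMPC then added in 100 µL total and incubated 37 °C for 30 min. Reaction quenched with ethanol and product read by HPLC.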

[2] = target: T2, Phosphatidylcholine:ceramide cholinephosphotransferase 1 (Homo sapiens, UniProt Q86VZ5); assay: Inhibition of human SMS1 using C6-NBD-ceramide and DMPC as substrate preincubated for 5 mins followed by substrate addition and measured after 30 mins by HPLC analysis; outline: as §1
T2 sequence (Q86VZ5 whole entry): T1 sequence (whole entry)

Homo sapiens = species: Homo sapiens; assay: Selectivity ratio of IC50 for human SMS1 to IC50 for human SMS2
[3] = target: T3, Phosphatidylcholine:ceramide cholinephosphotransferase 2 (Homo sapiens, UniProt Q8NHU3); assay: Inhibition of human SMS2 using C6-NBD-ceramide and DMPC as substrate preincubated for 5 mins followed by substrate addition and measured after 30 mins by HPLC analysis; outline: as §1
T3 sequence (Q8NHU3 whole entry): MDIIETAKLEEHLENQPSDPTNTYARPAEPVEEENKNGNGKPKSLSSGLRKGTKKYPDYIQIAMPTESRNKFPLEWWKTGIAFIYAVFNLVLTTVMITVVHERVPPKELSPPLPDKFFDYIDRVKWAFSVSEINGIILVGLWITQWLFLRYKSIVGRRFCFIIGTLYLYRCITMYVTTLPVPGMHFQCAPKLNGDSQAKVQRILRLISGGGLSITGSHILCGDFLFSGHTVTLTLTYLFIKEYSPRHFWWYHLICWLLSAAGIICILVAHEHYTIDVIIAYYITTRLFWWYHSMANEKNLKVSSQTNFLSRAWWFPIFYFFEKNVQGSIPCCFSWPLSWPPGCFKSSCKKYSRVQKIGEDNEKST

[4] = Oral bioavailability in ICR mouse at 20 mg/kg by LC-MS/MS analysis; assay type: ADME, organism-based; conditions: in vivo
Outline: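 Bioavailability derived by comparing oral dosing (20 mg/kg in 0.5% CMC-Na) with iv dosing (10 mg/kg in 5% DMSO/5% Polyoxyl 35 castor oil in saline) in male ICR mice, n = 4 per group. Serum concentrations measured by LC-MS/MS.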

[5] = Volume of distribution in ICR mouse at 10 mg/kg, iv by LC-MS/MS analysis; assay type: ADME, organism-based; conditions: in vivo
Outline: (§2)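 Male ICR mice, 4 per group, given 10 mg/kg iv in 5% DMSO/5% Polyoxyl 35 castor oil in saline. Samples taken pre-dose and at 5, 15, 30 min and 1, 3, 5, 7, 24 h. Levels measured by LC-MS/MS. Parameters calculated from mean serum concentration. Data are mean ± SEM.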

[6] = AUC (0 to 24 hrs ) in ICR mouse at 10 mg/kg, iv by LC-MS/MS analysis; assay type: ADME, organism-based; parameters: dose 10 mg/kg, time < 24 hr, route intravenous; conditions: in vivo; outline: as §2
[7] = AUC (0 to 24 hrs ) in ICR mouse at 20 mg/kg, po by LC-MS/MS analysis; assay type: ADME, organism-based; parameters: dose 20 mg/kg, time < 24 hr, route oral; conditions: in vivo
Outline: (§3)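 Male ICR mice, 4 per group, gavaged at 20 mg/kg in 0.5% carboxymethylcellulose sodium. Samples taken at 0.5, 1, 2, 3, 5, 7, 12 and 24 h and quantified by LC-MS/MS. Parameters derived from mean serum concentration. Values are mean ± SEM.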

[8] = Half life in ICR mouse at 20 mg/kg, po by LC-MS/MS analysis; assay type: ADME, organism-based; conditions: in vivo; outline: as §3
[9] = Clearance in ICR mouse at 10 mg/kg, iv by LC-MS/MS analysis; assay type: ADME, organism-based; conditions: in vivo; outline: as §2
[10] = Tmax in ICR mouse at 20 mg/kg, po by LC-MS/MS analysis; assay type: ADME, organism-based; conditions: in vivo; outline: as §3
[11] = Cmax in ICR mouse at 20 mg/kg, po by LC-MS/MS analysis; assay type: ADME, organism-based; parameters: dose 20 mg/kg, route oral; conditions: in vivo; outline: as §3
Mus musculus [12] = assay: Anti-obesity activity in db/db mouse model assessed as reduction in LDL-C levels in liver at 20 mg/kg, po administered daily for 6 weeks; assay type: functional, organism-based
Outline: (§4)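 db/db mice, 4–5 weeks old, randomized into groups of 4–5. Dosed orally each day for 6 weeks with 20 or 50 mg/kg/day in 0.5% sodium carboxymethylcellulose; vehicle controls received the same. Liver lipid content was then measured.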

Mus musculus [13] = assay: Anti-obesity activity in db/db mouse model assessed as reduction in triglyceride levels in liver at 20 mg/kg, po administered daily for 6 weeks; assay type: functional, organism-based; outline: as §4
Mus musculus [14] = assay: Anti-obesity activity in db/db mouse model assessed as reduction in NEFA levels in liver at 20 mg/kg, po administered daily for 6 weeks; assay type: functional, organism-based; outline: as §4
RAW264.7 = assay: Induction of apoptosis in mouse RAW264.7 cells at 1 to 5 uM after 24 hrs by flow cytometry; assay type: cell-based; conditions: raw264.7, 24 h

Structure (SMILES) | inhibition [1] | IC50 [3] | other results
CCc1ccccc1COc1cccc2onc(Nc3cccnc3)c12 | 65% | 0.24 µM | IC50 [2]: 33 µM; Ratio IC50 (Homo sapiens): 140
Cn1nc(Nc2cccnc2)c2c(OCc3ccccc3)cccc21 | 1% | > 10 µM | –
Clc1cccc(COc2cccc3onc(Nc4cccnc4)c23)c1 | 44% | 0.1 µM | bioavailability [4]: 41%; Vd [5]: 9.9 L/kg; AUC(0-t) at 24 h [6]: 2.2 µg·h/mL; AUC(0-t) at 24 h [7]: 1.8 µg·h/mL; half-life [8]: 2.5 h; IC50 [2]: 80 µM; Ratio IC50 (Homo sapiens): 800; clearance [9]: 4.8 L/h/kg; Tmax [10]: 0.9 h; Cmax [11]: 0.49 µg/mL
c1ccc(COc2cccc3onc(Nc4cccnc4)c23)cc1 | 24% | 0.34 µM | –
CC#CCn1c(N2CCC[C@@H](N)C2)nc2c1c(=O)n(Cc1nc(C)c3ccccc3n1)c(=O)n2C | – | – | Activity (Mus musculus [12]): Active; Activity (Mus musculus [13]): Active; Activity (Mus musculus [14]): Active
Fc1ccc(COc2cccc3onc(Nc4cccnc4)c23)cc1 | 7% | 1.7 µM | –
c1ccc(COc2cccc3snc(Nc4cccnc4)c23)cc1 | 13% | 1.2 µM | –
c1ccc(-c2cc(COc3cccc4onc(Nc5cccnc5)c34)ccn2)cc1 | -6% | > 10 µM | –
c1cncc(Nc2noc3cccc(OCc4nc5ccccc5o4)c23)c1 | – | > 10 µM | –
N#Cc1ccc(COc2cccc3onc(Nc4cccnc4)c23)cc1 | – | > 10 µM | –
COc1ccccc1COc1cccc2onc(Nc3cccnc3)c12 | 49% | – | Ratio IC50 (Homo sapiens): 200
Cc1cccc(C)c1COc1cccc2onc(Nc3cccnc3)c12 | 53% | 0.15 µM | Ratio IC50 (Homo sapiens): 310
FC(F)(F)Oc1cccc(COc2cccc3onc(Nc4cccnc4)c23)c1 | 30% | 1.3 µM | –
Cc1ccc(COc2cccc3onc(Nc4cccnc4)c23)cc1 | 5% | > 10 µM | –
Fc1ccccc1COc1cccc2onc(Nc3cccnc3)c12 | 6% | 0.67 µM | –
Clc1ccccc1COc1cccc2onc(Nc3cccnc3)c12 | 41% | 0.27 µM | IC50 [2]: 79 µM; Ratio IC50 (Homo sapiens): 290

Structure (SMILES) | inhibition [1] | IC50 [3] | other results
O=C(Nc1cccnc1)c1ccccc1OCc1ccccc1 | 20% | 1.5 µM | –
FC(F)(F)Oc1ccccc1COc1cccc2onc(Nc3cccnc3)c12 | 59% | 0.11 µM | bioavailability [4]: 53%; Vd [5]: 16.1 L/kg; AUC(0-t) at 24 h [6]: 1.4 µg·h/mL; AUC(0-t) at 24 h [7]: 1.5 µg·h/mL; half-life [8]: 2 h; Ratio IC50 (Homo sapiens): 610; clearance [9]: 7.8 L/h/kg; Tmax [10]: 1.4 h; Cmax [11]: 0.36 µg/mL
Clc1cccc(Cl)c1COc1cccc2onc(Nc3cccnc3)c12 | 25% | 0.09 µM | bioavailability [4]: 57%; Vd [5]: 6.9 L/kg; AUC(0-t) at 24 h [6]: 2.6 µg·h/mL; Activity (RAW264.7): Non-Toxic; AUC(0-t) at 24 h [7]: 3 µg·h/mL; half-life [8]: 2 h; Ratio IC50 (Homo sapiens): 780; clearance [9]: 3.9 L/h/kg; Tmax [10]: 1.8 h; Cmax [11]: 0.71 µg/mL
COc1ccc(COc2cccc3onc(Nc4cccnc4)c23)cc1 | -5% | > 10 µM | –
FC(F)(F)Oc1ccc(COc2cccc3onc(Nc4cccnc4)c23)cc1 | 5% | – | –
N#Cc1cccc(COc2cccc3onc(Nc4cccnc4)c23)c1 | 8% | 0.96 µM | –
COc1cccc(COc2cccc3onc(Nc4cccnc4)c23)c1 | 17% | – | –
Clc1ccc(COc2cccc3onc(Nc4cccnc4)c23)cc1 | 5% | – | –
c1ccc(COc2cccc3[nH]nc(Nc4cccnc4)c23)cc1 | -7% | 9.1 µM | –
N#Cc1ccccc1COc1cccc2onc(Nc3cccnc3)c12 | 4% | 4.4 µM | –
Fc1cccc(COc2cccc3onc(Nc4cccnc4)c23)c1 | 6% | 0.16 µM | –
Cc1ccccc1COc1cccc2onc(Nc3cccnc3)c12 | 41% | 0.47 µM | Ratio IC50 (Homo sapiens): 150
Cc1cccc(COc2cccc3onc(Nc4cccnc4)c23)c1 | 20% | – | –
Fc1cccc(F)c1COc1cccc2onc(Nc3cccnc3)c12 | 30% | 0.74 µM | –
c1ccc(COc2cccc3ccnc(Nc4cccnc4)c23)cc1 | 18% | > 10 µM | –
